# Measured values as given in ChEMBL document CHEMBL4513216, “Probing the Open Global Health Chemical Diversity Library for Multistage-Active Starting Points for Next-Generation Antimalarials” (ACS Infect Dis, 2020).
# Test: Toxicity liver stage against HepG2, at 10uM
# Type: cell-based
# Design: test concentration 10 uM, cell line HepG2-A16-CD81EGFP
# Conditions: human, HepG2-A16-CD81EGFP cells; read-out: INHIBITION
# How it was run: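 Uninfected HepG2-A16-CD81EGFP cells, 3 × 10^3 per well, 1536-well, plated on prespotted compound at 10 μM final, parasite-free screening media added to match infected plates; puromycin 10 μM positive, DMSO 0.5% negative; run in parallel with 48 h PbLuc assay at 37 °C, 5% CO2; viability by CellTiter-Glo luminescence, normalized to controls.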
row,Compound,cytotoxicity at 10 µM
1,COC(=O)c1cnc2c(c(C)nn2C)c1OC,0.822%
2,C/N=C1/c2cc3cc(OC)ccc3n2CCN1Cc1ccccc1,69.7%
3,NC(=O)c1cccc2nc([C@H]3CCN(Cc4ccccn4)C3)[nH]c12,4.32%
4,c1ccc2c(Cc3nnc([C@H]4CCNC4)o3)c[nH]c2c1,-0.762%
5,Cc1nccn1CC1CCN(C(=O)c2ccccc2)CC1,-4.17%
6,O=C(Nc1cnccn1)[C@H]1COC[C@H]2CN(c3ncc(F)cn3)C[C@H]21,-0.695%
7,COCC(=O)N1CCC2(CC1)COc1ccccc1S(=O)(=O)N(C)C2,9.7%
8,CC(C)Nc1nc(N2CCCC2)nc2c1CN(c1ncc(F)cn1)CC2,13.5%
9,O=C(c1ccnnc1)N1CC[C@H](OCC2CC2)[C@@H]1Cc1ccncc1,-1.43%
10,CC(C)CNC(=O)CC1(Cn2cnnn2)CCCCC1,11.1%
11,CC(C)NC(=O)[C@@H](NC(=O)N1CCN(c2ccc(Cl)cc2)CC1)C(C)C,34.9%
12,Cc1c(C)n(-c2ccccn2)c2nc3c(c(N)c12)CCCC3,7.18%
13,CCCc1nc(N2CCCC(C)C2)c2c(n1)c(C)nn2CC (stereo unspecified),15.6%
14,Cc1cccc2c1cnn2CCCNC(=O)C1CC1,5.01%
15,CSc1ccc(-c2noc(CN(CC(C)C)CC(C)C)n2)cc1,-3.7%
16,CCc1nccn1-c1nccnc1C1CCN(C(=O)COC)CC1,-19.7%
17,Cc1ccc([C@]2(O)CC[C@H]3CN(Cc4ccncc4)C[C@H]32)nc1,-31.5%
18,O=C(Cc1ccsc1)N1CCCC(c2n[nH]c3ncccc23)C1 (stereo unspecified),-6.8%
19,CNc1cc(C)nc(C2CN(Cc3cc[nH]n3)CCO2)c1 (stereo unspecified),-9.09%
20,N#CC(NC(=O)CCCOc1cccnc1)c1ccc(F)cc1F (stereo unspecified),8.23%
21,CCc1ccc(C(=O)Nc2ccc3c(c2)N(C)CCN(C)C3)o1,-7.69%
22,N#Cc1ccccc1OCCN1CCN(C(=O)C2CCCC2)CC1,-52.1%
23,Cc1ccc(-c2nc(CC(=O)NCC(C)N3CCOCC3)cs2)o1 (stereo unspecified),-47.5%

row,Compound,cytotoxicity at 10 µM
1,O=C(NCCn1ccnc1)C1COCC(=O)N1Cc1ccccc1 (stereo unspecified),8.19%
2,CCOCCN1CCN(CCc2ccc3c(c2)CCO3)CC1,4.1%
3,CCC(CC)(CNC(=O)OC(C)(C)C)NC(=O)c1cnccn1,-8.56%
4,CC(CNC1CCN(c2ccccn2)CC1)Oc1ccc(F)cc1 (stereo unspecified),7.43%
5,CS(=O)(=O)c1ccccc1N[C@@H]1c2ccccc2C[C@@H]1O,-40.5%
6,COc1cc(C)sc1C(=O)NCCC(=O)N(C)Cc1ccccc1,-8.78%
7,N#Cc1c(F)cccc1Nc1cnn(CC(N)=O)c1,6.25%
8,CCc1ccc(C2CCCN2C(=O)Cc2ccc(NC(C)=O)cc2)o1 (stereo unspecified),-0.557%
9,CC(C)C(C)N(C)Cc1nnc(-c2ccco2)o1 (stereo unspecified),2.65%
10,Cc1cc(C)c(CCNC(=O)CN2CCCN(C(N)=O)CC2)c(C)c1,-0.819%
11,COc1ccc(CNC(=O)N2CCOCC2C2CC2)cc1C (stereo unspecified),10.4%
12,COCc1nc2cc(NCc3sc(C)nc3C)ccc2o1,29.1%
13,CNS(=O)(=O)c1cccc(C(C)NCc2ccc(F)cc2F)c1 (stereo unspecified),12.8%
14,O=C(CCn1cccn1)NCC(c1cccs1)N1CCCC1 (stereo unspecified),7.02%
15,CN(Cc1ccc(Cl)s1)C(=O)Cn1nc(-c2ccc(F)cc2)oc1=O,-20.4%
16,COc1ccc(NC(=O)CSC(F)(F)F)cn1,-96.6%
17,CC(Nc1cnn(C)c(=O)c1Cl)c1ccc(F)cc1 (stereo unspecified),20.7%
18,O=C(CCN1C(=O)CCC1=O)Nc1ccc(Cl)cc1,-2.79%
19,CNC(=O)CN1CCC(OCc2ccc(Cl)c(Cl)c2)CC1,-14.4%
20,CCCc1noc(CN2CCOCC2C)n1 (stereo unspecified),6.3%
21,Cc1oc(-c2ccsc2)nc1CN1CCCC(c2ccnn2C)C1 (stereo unspecified),10.7%
22,CCS(=O)(=O)NC(CCSC)C(=O)Nc1cc(F)ccc1C (stereo unspecified),6.29%
23,O=C(CN(CC(O)c1ccc(F)cc1)C1CC1)NCc1cccs1 (stereo unspecified),0.0428%

row,Compound,cytotoxicity at 10 µM
1,Cc1csc(CCCNc2ccc(S(N)(=O)=O)cc2C#N)n1,-49%
2,CCn1cc(C2CCN(Cc3ccnc(N(C)C)c3)CC2)cn1,11%
3,CN(CCNS(C)(=O)=O)C(=O)c1ccc(Cl)c(Cl)c1,-52.4%
4,CC(CCN(C)C)NC(=O)c1cccc(C(F)(F)F)c1F (stereo unspecified),-52.6%
5,CNC(=O)CN1CCOCC2(C1)CN(Cc1csnn1)CCO2 (stereo unspecified),-89.3%
6,Cc1cccc(CO[C@@H]2CC[C@H]3[C@H]2OCCN3Cc2ccoc2)n1,-109%
7,CCC1CN(C(=O)c2ccc(O)cn2)CCC(=O)N1Cc1ccccc1 (stereo unspecified),8.5%
8,CC(C)c1cc(N2CC[C@H](F)C2)n2nccc2n1,-2.56%
9,Cc1ncsc1C(=O)N1CC[C@@]2(O)CCN(C(=O)N3CCCC3)C[C@H]2C1,-14.2%
10,CCNC(=O)[C@@H]1C[C@H](N)CN1Cc1ccc(Sc2ccc(C)cc2)o1,-48.3%
11,CN(CCCc1cnn(C)c1)Cc1cc2n(n1)CCCN(C)C2,-0.857%
12,Cc1cc2ccccc2n1CCC(=O)N1CCCC2(CC1)CNC(=O)O2 (stereo unspecified),3.5%
13,Cc1nnsc1CN1CC[C@@](O)(C2CCC2)[C@H](C)C1,11.8%
14,Cc1ccc(C(=O)NCCC2CN(C3CCCC3)CCO2)c(C)c1 (stereo unspecified),-3.76%
15,CCn1cc(CN2CCC(C3CCN(C)CC3)CC2)cc1C#N,-0.0399%
16,NC(=O)c1ccc(CN2C(=O)C3(CCNCC3)Nc3ccccc32)cc1,-6.38%
17,N#Cc1ccnc(N2CCC(NCCN3CCOCC3)CC2)c1,-43.4%
18,O=C(NCCN1CCCC1)Nc1cc(C(=O)N2CCOCC2)ccc1Cl,-44.2%
19,CCCn1cc(NC(=O)c2cccc(CN3CC[C@H](O)C3)c2)nn1,-12.2%
20,Cc1c(CN2CCc3[nH]cnc3C2C2CC2)[nH]c2ccc(F)cc12 (stereo unspecified),10.8%
21,O=C1CN(Cc2cn(C3CCN(C4CSCCSC4)CC3)nn2)CCN1,-48.8%
22,Cc1ccc(-c2nn(-c3cccc(F)c3)cc2CN(C)CCO)o1,11.6%
23,Cc1nc(N2CCCOC(Cn3cccn3)C2)c2sccc2n1 (stereo unspecified),35.5%

row,Compound,cytotoxicity at 10 µM
1,COc1cc(C)ccc1OCc1nc(C(=O)N2CCCO2)co1,-45.9%
2,Cc1nccn1CC1CCCN(Cc2ccc(-c3cccnc3)cc2)C1 (stereo unspecified),2.97%
3,Cc1ccccc1S(=O)(=O)N1CCc2c(ncnc2N(C)C)C1,-16.6%
4,CCc1nc2c(NCC3COc4cc(OC)ccc4C3)ncnc2o1 (stereo unspecified),40.9%
5,N#CC1CCCN(c2ncnc3c2CCN(Cc2ccccc2)CC3)C1 (stereo unspecified),-3.64%
6,c1ccc(Oc2cccc(OC34CCCN(CC3)C4)c2)cc1 (stereo unspecified),0.681%
7,Cc1cnc(NCC(C)(C)N2CCOCC2)nc1,5.68%
8,CS(=O)(=O)c1ccc(NC(=O)N2C[C@H](O)[C@@H](N3CCOCC3)C2)cc1,-46%
9,Cc1nc2c(NCC(C)N(C)c3ccccc3)ncnc2o1 (stereo unspecified),4.73%
10,N#Cc1cc2c(nc1SCc1cc(O)nc(O)n1)CCCCC2,4.97%
11,CC(C)c1cc(C(=O)N(C)Cc2cccc3ncccc23)n(C)n1,12.3%
12,N#Cc1cc(F)ccc1CN1CCCC1Cn1cccn1 (stereo unspecified),2.01%
13,COC(=O)c1ccc(N2CCN(C(=O)c3cnc(C)cn3)C(C)C2)cc1 (stereo unspecified),3.09%
14,Cc1cnn(CCNCC(O)COc2ccc(Cl)cc2Cl)c1 (stereo unspecified),-1.76%
15,CC(C)c1n[nH]c(C(=O)Nc2ccccn2)c1Br,-31.7%
16,Cc1cccc(NC2CCN(C(=O)Nc3ccc(F)c(F)c3)CC2)n1,9.59%
17,CC(=O)Nc1nc(C(=O)N2CCCC(n3cncn3)C2)cs1 (stereo unspecified),-2.02%
18,N#Cc1cccc(CN2CCN(Cc3cscn3)CC2)c1,1.16%
19,Clc1ccc2cccnc2c1CN1CCCC1Cn1cncn1 (stereo unspecified),3.91%
20,Cc1csc(NC(=O)CN2CCC(c3ccnn3CCO)CC2)n1,5.03%
21,Cc1cccc(C2(CNC(=O)CCNS(C)(=O)=O)CCCC2)c1,-5.92%
22,Cc1nc(Nc2ncc(C)s2)cc(C2CCCN2)n1 (stereo unspecified),82%
23,Cc1nc(CN2C[C@@H]3CCCO[C@@H]3[C@H](N(C)C(C)C)C2)cs1,6.86%

row,Compound,cytotoxicity at 10 µM
1,COc1cccc(CN2CCC3(CC2)CCN(c2ncc(C)cn2)C3)c1,-3.55%
2,Cc1nc(CN2CCC3(CCN(C(=O)c4ccoc4C)CC3)C2)cs1,-5.19%
3,COc1cccc(-c2noc(C3CCN(Cc4ccc(C)cc4)C3)n2)c1 (stereo unspecified),-5.89%
4,CCCN1CCCn2c(nc(CNC(=O)c3nccn3C)cc2=O)C1,9.73%
5,CS(=O)(=O)N1CCC2(CC1)CC(NCc1ccco1)c1ccccc12 (stereo unspecified),-110%
6,c1cnc(N2CCOCC3(CCCN(Cc4cccs4)C3)C2)nc1 (stereo unspecified),-68.3%
7,CN1C[C@H]2N(c3ncccn3)CCC[C@@]2(C(=O)NCC2CC2)C1,-103%
8,CC(C)OCc1ncn2c1CN(CC1CC1)CCC2,-68.9%
9,CCOCC1CN(Cc2cnn(C)c2)Cc2nn(CC3CC3)cc21 (stereo unspecified),-75.9%
10,Cc1noc(C)c1CN1CCOCC12CCN(c1nccs1)CC2,-104%
11,Cc1noc(C)c1CN1CCC2(CC1)NC(=O)CC2c1ccccc1 (stereo unspecified),-109%
12,O=C1COC2(CCN(Cc3cccs3)CC2)CN1c1cncnc1,-124%
13,CS(=O)(=O)NC[C@]12COC[C@H]1CN(CC1CCC1)C2,-110%
14,Cc1ccsc1CN1CCn2c(COc3cccnc3)cnc2C1C (stereo unspecified),-99.4%
15,Cn1cc(CN2CCCC23CCN(C(=O)c2cccn2C)CC3)cn1,2.88%
16,Cc1ccc2c(c1)CN(C(=O)c1cnc(C)cn1)C(CN(C)C)CO2 (stereo unspecified),-22.3%
17,Fc1ccc(CN2CCO[C@H]3[C@H](OCC4CCCC4)CC[C@@H]32)cc1,37.9%
18,CC1(C)[C@@H]2CC=C(CN3CCCn4nc(C(=O)O)cc4C3)[C@H]1C2,-40.8%
19,O=c1c(=CS(=O)(=O)Nc2ccc(Br)cc2)[nH]c(=O)n2cccc12,-9.95%
